Key:
P2Y purinoceptor 4 [1] = biological target: T1, P2Y purinoceptor 4 (Homo sapiens, UniProt P51582); assay: Antagonist activity at human P2Y4 receptor transfected in human 1321N1 cells assessed as inhibition of UTP-activated intracellular calcium mobilization preincubated for 30 mins followed by UTP addition by fluo-4-dye based fluorescence assay; assay type: functional, cell-based
Outline: (§1)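 1321N1 astrocytoma cells stably expressing the human P2Y subtype, grown in DMEM with 10 % FCS and 200 μg/mL G418 at 37 °C. Plated 50,000 cells/well about 24 h before testing. Cells loaded with fluo-4 AM for 1 h, then placed in HBSS and preincubated 30 min with compound. Agonist was injected at about EC80: ADP 500 nM (P2Y1), UTP 500 nM (P2Y2, P2Y4), UDP 750 nM (P2Y6). Fluorescence read at ex 488/em 525 nm. At least three independent experiments in duplicate. IC50 obtained by nonlinear regression.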

P2Y purinoceptor 4 [2] = biological target: T1, P2Y purinoceptor 4; assay: Antagonist activity at human P2Y4 receptor transfected in human 1321N1 cells assessed as inhibition of UTP-activated intracellular calcium mobilization at 30 uM preincubated for 30 mins followed by UTP addition by fluo-4-dye based fluorescence assay; assay type: functional, cell-based
P2Y purinoceptor 1 = P2Y purinoceptor 1 (Homo sapiens, UniProt P47900); assay: Antagonist activity at human P2Y1 receptor transfected in human 1321N1 cells assessed as inhibition of ADP-activated intracellular calcium mobilization preincubated for 30 mins followed by ADP addition by fluo-4-dye based fluorescence assay; assay type: functional, cell-based; outline: as §1
P2Y purinoceptor 2 = P2Y purinoceptor 2 (Homo sapiens, UniProt P41231); assay: Antagonist activity at human P2Y2 receptor transfected in human 1321N1 cells assessed as inhibition of UTP-activated intracellular calcium mobilization preincubated for 30 mins followed by UTP addition by fluo-4-dye based fluorescence assay; assay type: functional, cell-based; outline: as §1
P2Y purinoceptor 6 = P2Y purinoceptor 6 (Homo sapiens, UniProt Q15077); assay: Antagonist activity at human P2Y6 receptor transfected in human 1321N1 cells assessed as inhibition of UDP-activated intracellular calcium mobilization preincubated for 30 mins followed by UDP addition by fluo-4-dye based fluorescence assay; assay type: functional, cell-based; outline: as §1
P2Y purinoceptor 12 = P2Y purinoceptor 12 (Homo sapiens, UniProt Q9H244); assay: Antagonist activity at human P2Y12 receptor expressed in CHO cells assessed as inhibition of 2-MeSADP-induced beta-arrestin translocation preincubated for 30 mins followed by 2-MeSADP addition measured after 90 mins by luminescence-based topcount method; assay type: cell-based
Sequence of P2Y purinoceptor 12 (Q9H244 whole entry): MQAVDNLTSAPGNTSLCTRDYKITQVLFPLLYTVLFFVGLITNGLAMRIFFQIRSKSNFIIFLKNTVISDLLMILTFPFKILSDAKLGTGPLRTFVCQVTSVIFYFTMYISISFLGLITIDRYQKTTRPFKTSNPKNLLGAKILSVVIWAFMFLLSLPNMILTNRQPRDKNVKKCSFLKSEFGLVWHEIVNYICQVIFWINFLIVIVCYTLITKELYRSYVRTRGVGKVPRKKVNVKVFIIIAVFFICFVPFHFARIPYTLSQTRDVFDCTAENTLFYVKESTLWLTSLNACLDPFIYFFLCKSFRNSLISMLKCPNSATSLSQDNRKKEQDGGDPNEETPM

T1 sequence (P51582 whole entry): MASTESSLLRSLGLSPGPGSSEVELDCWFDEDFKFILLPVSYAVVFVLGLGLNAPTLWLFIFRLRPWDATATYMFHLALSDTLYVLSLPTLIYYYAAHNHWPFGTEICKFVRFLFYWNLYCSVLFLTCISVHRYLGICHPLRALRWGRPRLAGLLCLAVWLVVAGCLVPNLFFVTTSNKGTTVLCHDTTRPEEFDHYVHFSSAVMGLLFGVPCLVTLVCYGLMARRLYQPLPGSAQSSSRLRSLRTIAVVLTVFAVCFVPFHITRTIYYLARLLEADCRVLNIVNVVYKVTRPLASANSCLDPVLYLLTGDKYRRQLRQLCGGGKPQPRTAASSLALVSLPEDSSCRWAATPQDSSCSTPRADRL
Sequence of P2Y purinoceptor 6 (Q15077 whole entry): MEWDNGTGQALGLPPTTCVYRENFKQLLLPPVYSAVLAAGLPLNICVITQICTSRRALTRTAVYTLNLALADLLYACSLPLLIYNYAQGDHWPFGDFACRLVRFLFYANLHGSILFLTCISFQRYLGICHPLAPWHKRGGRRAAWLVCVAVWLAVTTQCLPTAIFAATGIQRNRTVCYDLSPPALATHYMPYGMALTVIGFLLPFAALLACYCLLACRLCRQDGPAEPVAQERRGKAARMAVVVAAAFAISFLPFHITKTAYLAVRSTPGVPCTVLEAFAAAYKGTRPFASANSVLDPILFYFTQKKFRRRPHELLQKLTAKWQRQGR
Sequence of P2Y purinoceptor 2 (P41231 whole entry): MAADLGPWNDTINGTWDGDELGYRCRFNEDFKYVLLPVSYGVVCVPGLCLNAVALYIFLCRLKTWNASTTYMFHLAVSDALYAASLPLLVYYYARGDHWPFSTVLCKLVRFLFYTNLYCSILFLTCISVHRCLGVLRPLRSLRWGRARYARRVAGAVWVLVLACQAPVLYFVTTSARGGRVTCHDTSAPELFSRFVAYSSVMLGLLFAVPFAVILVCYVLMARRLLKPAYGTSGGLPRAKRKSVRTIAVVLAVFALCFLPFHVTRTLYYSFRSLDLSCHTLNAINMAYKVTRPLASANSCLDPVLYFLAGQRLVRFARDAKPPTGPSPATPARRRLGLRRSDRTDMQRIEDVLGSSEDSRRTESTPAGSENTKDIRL
Sequence of P2Y purinoceptor 1 (P47900 whole entry): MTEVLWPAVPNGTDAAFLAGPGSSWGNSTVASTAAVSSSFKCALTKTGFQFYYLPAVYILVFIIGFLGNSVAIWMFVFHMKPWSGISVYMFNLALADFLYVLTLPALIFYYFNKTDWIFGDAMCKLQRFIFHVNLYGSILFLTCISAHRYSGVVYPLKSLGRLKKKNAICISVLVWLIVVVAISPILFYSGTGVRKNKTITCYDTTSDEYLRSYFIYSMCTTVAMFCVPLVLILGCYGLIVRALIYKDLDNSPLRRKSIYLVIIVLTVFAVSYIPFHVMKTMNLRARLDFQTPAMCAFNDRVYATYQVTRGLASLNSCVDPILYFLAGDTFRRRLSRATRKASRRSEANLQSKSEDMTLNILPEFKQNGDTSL

| Structure (SMILES) | IC50 (P2Y purinoceptor 4 [1]) | other results |
| --- | --- | --- |
| Nc1c(S(=O)(=O)O)cc(Nc2cccc3ccccc23)c2c1C(=O)c1ccccc1C2=O | 7.42 µM | – |
| Nc1c(S(=O)(=O)O)cc(Nc2cccc(C(=O)O)c2)c2c1C(=O)c1ccccc1C2=O | 23.4 µM | – |
| Nc1c(S(=O)(=O)O)cc(NCc2ccccc2)c2c1C(=O)c1ccccc1C2=O | 14.4 µM | – |
| COc1cc(Nc2cc(S(=O)(=O)O)c(N)c3c2C(=O)c2ccccc2C3=O)ccc1Cl | 3.37 µM | – |
| Nc1c(S(=O)(=O)O)cc(Nc2ccc(F)cc2)c2c1C(=O)c1ccccc1C2=O | 4.04 µM | – |
| Nc1c(S(=O)(=O)O)cc(Nc2ccc(O)cc2C(=O)O)c2c1C(=O)c1ccccc1C2=O | 21.1 µM | – |
| Nc1c(S(=O)(=O)O)cc(Nc2ccc(Br)cc2)c2c1C(=O)c1ccccc1C2=O | 3.3 µM | – |
| COc1cccc(Nc2cc(C)c(N)c3c2C(=O)c2ccccc2C3=O)c1 | > 30 µM | inhibition (P2Y purinoceptor 4 [2]): 38% |
| Nc1c(S(=O)(=O)O)cc(Nc2ccc(F)cc2C(=O)O)c2c1C(=O)c1ccccc1C2=O [listing 1 of 2 here] | > 100 µM | – |
| Nc1c(S(=O)(=O)O)cc(Nc2ccc(C(=O)O)cc2)c2c1C(=O)c1ccccc1C2=O | 30 µM | inhibition (P2Y purinoceptor 4 [2]): 57% |
| COc1ccccc1Nc1cc(S(=O)(=O)O)c(N)c2c1C(=O)c1ccccc1C2=O | 3.98 µM | – |
| COc1cc(Nc2cc(S(=O)(=O)O)c(N)c3c2C(=O)c2ccccc2C3=O)cc(OC)c1 | 9.25 µM | – |
| Nc1c(S(=O)(=O)O)cc(Nc2ccccc2)c2c1C(=O)c1ccccc1C2=O [ACID BLUE 25] | 1.97 to 3.1 µM | IC50 (P2Y purinoceptor 1): 17.6 µM; IC50 (P2Y purinoceptor 2): 17.1 µM; IC50 (P2Y purinoceptor 6): 2.79 µM; IC50 (P2Y purinoceptor 12): 3.12 µM |
| CCc1ccccc1Nc1cc(S(=O)(=O)O)c(N)c2c1C(=O)c1ccccc1C2=O | 3.53 µM | – |
| Nc1c(S(=O)(=O)O)cc(Nc2ccc(F)cc2C(=O)O)c2c1C(=O)c1ccccc1C2=O [listing 2 of 2 here] | > 100 µM | – |
| Nc1c(S(=O)(=O)O)cc(Nc2ccc(Cl)cc2)c2c1C(=O)c1ccccc1C2=O | 3.03 µM | – |
| COc1cc(Nc2cc(S(=O)(=O)O)c(N)c3c2C(=O)c2ccccc2C3=O)ccc1C | 4.13 µM | – |
| Cc1ccc(Nc2cc(S(=O)(=O)O)c(N)c3c2C(=O)c2ccccc2C3=O)cc1 | 2.82 µM | – |
| Cc1cc(C)cc(Nc2cc(S(=O)(=O)O)c(N)c3c2C(=O)c2ccccc2C3=O)c1 | 6.45 µM | – |
| Cc1ccc(Nc2cc(S(=O)(=O)O)c(N)c3c2C(=O)c2ccccc2C3=O)c(C)c1 | 3.58 µM | – |

| Structure (SMILES) | IC50 (P2Y purinoceptor 4 [1]) | other results |
| --- | --- | --- |
| O=C1c2ccccc2C(=O)c2c(Nc3cccc(F)c3)cc(S(=O)(=O)O)cc21 | 30 µM | – |
| Nc1c(S(=O)(=O)O)cc(NCCc2ccccc2)c2c1C(=O)c1ccccc1C2=O | 7.18 µM | – |
| COc1ccc(Nc2cc(S(=O)(=O)O)c(N)c3c2C(=O)c2ccccc2C3=O)cc1OC | 4.98 µM | – |
| Nc1c(S(=O)(=O)O)cc(Nc2ccc([N+](=O)[O-])cc2C(=O)O)c2c1C(=O)c1ccccc1C2=O | > 30 µM | inhibition (P2Y purinoceptor 4 [2]): 30% |
| Nc1c(S(=O)(=O)O)cc(Nc2cccc(Br)c2)c2c1C(=O)c1ccccc1C2=O | 6.96 µM | – |
| Nc1c(S(=O)(=O)O)cc(Nc2ccccc2Cl)c2c1C(=O)c1ccccc1C2=O | 9.34 µM | – |
| Cc1cc(Nc2cccc(F)c2)c2c(c1N)C(=O)c1ccccc1C2=O | > 30 µM | inhibition (P2Y purinoceptor 4 [2]): -4% |
| Nc1c(S(=O)(=O)O)cc(Nc2cc(F)cc(F)c2)c2c1C(=O)c1ccccc1C2=O | 12.5 µM | – |
| Nc1c(S(=O)(=O)O)cc(Nc2cc(Cl)ccc2C(=O)O)c2c1C(=O)c1ccccc1C2=O | 2.76 µM | – |
| Nc1c(S(=O)(=O)O)cc(Nc2ccc(Br)cc2C(=O)O)c2c1C(=O)c1ccccc1C2=O | > 100 µM | inhibition (P2Y purinoceptor 4 [2]): 30% |
| CCCc1cccc(Nc2cc(S(=O)(=O)O)c(N)c3c2C(=O)c2ccccc2C3=O)c1 | 2.99 µM | – |
| CCc1ccc(Nc2cc(S(=O)(=O)O)c(N)c3c2C(=O)c2ccccc2C3=O)cc1 | 3.21 µM | – |
| Nc1c(S(=O)(=O)O)cc(Nc2ccc(Cc3ccccc3)cc2)c2c1C(=O)c1ccccc1C2=O | 3.45 µM | – |
| Cc1ccc(C)c(Nc2cc(S(=O)(=O)O)c(N)c3c2C(=O)c2ccccc2C3=O)c1 | 11.2 µM | – |
| Nc1c(S(=O)(=O)O)cc(Nc2ccc(O)cc2)c2c1C(=O)c1ccccc1C2=O | 3.16 µM | – |
| Nc1c(S(=O)(=O)O)cc(Nc2ccccc2C(=O)O)c2c1C(=O)c1ccccc1C2=O | 6.1 µM | – |
| Nc1c(S(=O)(=O)O)cc(Nc2ccc(Nc3nc(Cl)nc(Nc4cccc(S(=O)(=O)O)c4)n3)c(S(=O)(=O)O)c2)c2c1C(=O)c1ccccc1C2=O [RB 2] | 1.14 µM | – |
| Cc1ccccc1Nc1cc(S(=O)(=O)O)c(N)c2c1C(=O)c1ccccc1C2=O | 3.49 µM | – |
| COc1cccc(Nc2cc(S(=O)(=O)O)c(N)c3c2C(=O)c2ccccc2C3=O)c1 [listing 2 of 3 here] | – | inhibition (P2Y purinoceptor 4 [2]): 77% |
| COc1cccc(Nc2cc(S(=O)(=O)O)c(N)c3c2C(=O)c2ccccc2C3=O)c1 [listing 3 of 3 here] | > 10 µM | – |

Further compounds by falling IC50 (P2Y purinoceptor 4 [1]), results first:

| IC50 (P2Y purinoceptor 4 [1]) | Structure (SMILES) | other results |
| --- | --- | --- |
| 2.63 µM | Cc1cccc(Nc2cc(S(=O)(=O)O)c(N)c3c2C(=O)c2ccccc2C3=O)c1C | – |
| 2.59 µM | COc1ccc(Nc2cc(S(=O)(=O)O)c(N)c3c2C(=O)c2ccccc2C3=O)cc1 | – |
| 2.34 µM | Nc1c(S(=O)(=O)O)cc(Nc2cccc(Cl)c2)c2c1C(=O)c1ccccc1C2=O | – |
| 2.22 µM | Cc1cccc(Nc2cc(S(=O)(=O)O)c(N)c3c2C(=O)c2ccccc2C3=O)c1 | – |
| 2.2 µM | Cc1cc(Cl)ccc1Nc1cc(S(=O)(=O)O)c(N)c2c1C(=O)c1ccccc1C2=O | – |
| 1.94 µM | Nc1c(S(=O)(=O)O)cc(Nc2ccc(Oc3ccccc3)cc2)c2c1C(=O)c1ccccc1C2=O | – |
| 1.91 µM | Nc1c(S(=O)(=O)O)cc(Nc2ccc(Nc3ccccc3)cc2)c2c1C(=O)c1ccccc1C2=O | – |
| 1.76 µM | Nc1c(S(=O)(=O)O)cc(Nc2ccc(Oc3ccc(Br)cc3)cc2)c2c1C(=O)c1ccccc1C2=O | – |
| 1.7 µM | COc1cccc(Nc2cc(S(=O)(=O)O)c(N)c3c2C(=O)c2ccccc2C3=O)c1 [listing 1 of 3 here] | – |
| 1.69 µM | Nc1c(S(=O)(=O)O)cc(Nc2ccc(Oc3ccc(F)cc3)cc2)c2c1C(=O)c1ccccc1C2=O | – |
| 1.65 µM | Cc1cc(Nc2cc(S(=O)(=O)O)c(N)c3c2C(=O)c2ccccc2C3=O)ccc1Cl | – |
| 1.54 µM | COc1cc(Nc2cc(S(=O)(=O)O)c(N)c3c2C(=O)c2ccccc2C3=O)ccc1F | – |
| 1.51 µM | CCc1cccc(Nc2cc(S(=O)(=O)O)c(N)c3c2C(=O)c2ccccc2C3=O)c1 | – |
| 1.39 µM | Nc1c(S(=O)(=O)O)cc(Nc2cccc(F)c2)c2c1C(=O)c1ccccc1C2=O | – |
| 1.18 µM | Nc1c(S(=O)(=O)O)cc(Nc2ccc(Sc3ccccc3)cc2)c2c1C(=O)c1ccccc1C2=O | – |
| 0.746 µM | Cc1cc(Nc2cc(S(=O)(=O)O)c(N)c3c2C(=O)c2ccccc2C3=O)ccc1O | IC50 (P2Y purinoceptor 1): 7.65 µM; IC50 (P2Y purinoceptor 2): 16.4 µM; IC50 (P2Y purinoceptor 6): 4.75 µM; IC50 (P2Y purinoceptor 12): 0.0604 µM |
| 0.625 µM | Nc1c(S(=O)(=O)O)cc(Nc2ccc(Nc3nc(Cl)nc(Nc4ccc(S(=O)(=O)O)cc4)n3)c(S(=O)(=O)O)c2)c2c1C(=O)c1ccccc1C2=O | – |
| 0.482 µM | Cc1ccc(Sc2ccc(Nc3cc(S(=O)(=O)O)c(N)c4c3C(=O)c3ccccc3C4=O)cc2)cc1C | IC50 (P2Y purinoceptor 1): 4.55 µM; IC50 (P2Y purinoceptor 2): 10.2 µM; IC50 (P2Y purinoceptor 6): 4.36 µM; IC50 (P2Y purinoceptor 12): 2.34 µM |
| 0.395 µM | Cc1ccc(C)c(Sc2ccc(Nc3cc(S(=O)(=O)O)c(N)c4c3C(=O)c3ccccc3C4=O)cc2)c1 | IC50 (P2Y purinoceptor 1): 2.72 µM; IC50 (P2Y purinoceptor 2): 6.52 µM; IC50 (P2Y purinoceptor 6): 2.67 µM; IC50 (P2Y purinoceptor 12): 2.96 µM |
| 0.373 µM | Nc1c(S(=O)(=O)O)cc(Nc2ccc(Oc3ccc(Cl)cc3)cc2)c2c1C(=O)c1ccccc1C2=O | – |
